Measurements from ChEMBL document CHEMBL3994573, “Cytotoxic Lanostanoids from Poria cocos” (J Nat Prod, 2016).

test system: CCRF-CEM; test: Antiproliferative activity against human CCRF-CEM cells after 72 hrs by MTT assay; type: functional, cell-based; conditions: not given
In short: (§1)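 Leukemia cells (ATCC) grown in RPMI-1640 with 10% FCS, 2 mM glutamine, penicillin/streptomycin at 37 °C, 5% CO2. Seeded at 4 × 10^4 per well. Exposed 72 h to 1.25, 2.5, 5, 10 and 20 μg/mL (DMSO under 0.02%). MTT formazan dissolved in DMSO, read as OD570 − OD620. IC50 = concentration giving half the control absorbance. n = 4 wells per experiment, four separate experiments, ± SD.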

| IC50 | Compound |
| --- | --- |
| > 40 µM | C=C(CC[C@@H](C(=O)O)[C@H]1[C@H](O)C[C@@]2(C)C3=CCC4[C@](C)(CC[C@H](O)[C@]4(C)CO)C3=CC[C@]12C)C(C)C (stereo partly specified) |
| > 40 µM | C=C(C)C(=O)CC[C@@H](C(=O)O)[C@H]1[C@H](O)C[C@@]2(C)C3=C(CC[C@]12C)[C@@]1(C)CC[C@H](O)C(C)(C)[C@@H]1CC3 |
| > 40 µM | CC(C)=CCC[C@@H](C(=O)O)[C@H]1[C@H](O)C[C@@]2(C)C3=C(CC[C@]12C)[C@@]1(C)CC[C@H](O)C(C)(C)[C@@H]1CC3 |
| > 40 µM | C=C(CC[C@@H](C(=O)O)[C@H]1[C@H](O)C[C@@]2(C)C3=C(CC[C@]12C)[C@@]1(C)CC[C@@H](O)C(C)(C)[C@@H]1CC3=O)C(C)C |
| > 40 µM | CC(C)C(=O)CC[C@@H](C(=O)O)[C@H]1[C@H](O)C[C@@]2(C)C3=CC[C@H]4C(C)(C)[C@@H](O)CC[C@]4(C)C3=CC[C@]12C |
| > 40 µM | C=C(CC[C@@H](C(=O)O)[C@H]1[C@H](O)C[C@@]2(C)C3=CC=C4C(C)(C)C(=O)CC[C@]4(C)C3=CC[C@]12C)C(C)C |
| > 40 µM | CC(C)C(=O)CC[C@@H](C(=O)O)[C@H]1[C@H](O)C[C@@]2(C)C3=CC[C@H]4C(C)(C)[C@H](O)CC[C@]4(C)C3=CC[C@]12C |

| Compound | IC50 |
| --- | --- |
| C=C(CC[C@@H](C(=O)O)[C@H]1[C@H](O)C[C@@]2(C)[C@]34C=C[C@@]5(OO3)C(C)(C)[C@@H](O)CC[C@]5(C)C4=CC[C@]12C)C(C)C | > 40 µM |
| C=C(CC[C@@H](C(=O)O)[C@H]1[C@H](O)C[C@@]2(C)[C@]34C=C[C@@]5(OO3)C(C)(C)[C@@H](OC(=O)CO)CC[C@]5(C)C4=CC[C@]12C)C(C)C | > 40 µM |

test system: MOLT-4; test: Antiproliferative activity against human MOLT4 cells after 72 hrs by MTT assay; type: functional, cell-based; conditions: MOLT-4, 72 h; in short: as §1

| IC50 | Compound |
| --- | --- |
| > 40 µM | C=C(CC[C@@H](C(=O)O)[C@H]1[C@H](O)C[C@@]2(C)C3=CCC4[C@](C)(CC[C@H](O)[C@]4(C)CO)C3=CC[C@]12C)C(C)C (stereo partly specified) |
| > 40 µM | C=C(C)C(=O)CC[C@@H](C(=O)O)[C@H]1[C@H](O)C[C@@]2(C)C3=C(CC[C@]12C)[C@@]1(C)CC[C@H](O)C(C)(C)[C@@H]1CC3 |
| > 40 µM | CC(C)=CCC[C@@H](C(=O)O)[C@H]1[C@H](O)C[C@@]2(C)C3=C(CC[C@]12C)[C@@]1(C)CC[C@H](O)C(C)(C)[C@@H]1CC3 |
| > 40 µM | C=C(CC[C@@H](C(=O)O)[C@H]1[C@H](O)C[C@@]2(C)C3=C(CC[C@]12C)[C@@]1(C)CC[C@@H](O)C(C)(C)[C@@H]1CC3=O)C(C)C |
| > 40 µM | CC(C)C(=O)CC[C@@H](C(=O)O)[C@H]1[C@H](O)C[C@@]2(C)C3=CC[C@H]4C(C)(C)[C@@H](O)CC[C@]4(C)C3=CC[C@]12C |
| > 40 µM | C=C(CC[C@@H](C(=O)O)[C@H]1[C@H](O)C[C@@]2(C)C3=CC=C4C(C)(C)C(=O)CC[C@]4(C)C3=CC[C@]12C)C(C)C |
| > 40 µM | CC(C)C(=O)CC[C@@H](C(=O)O)[C@H]1[C@H](O)C[C@@]2(C)C3=CC[C@H]4C(C)(C)[C@H](O)CC[C@]4(C)C3=CC[C@]12C |

| Compound | IC50 |
| --- | --- |
| C=C(CC[C@@H](C(=O)O)[C@H]1[C@H](O)C[C@@]2(C)[C@]34C=C[C@@]5(OO3)C(C)(C)[C@@H](O)CC[C@]5(C)C4=CC[C@]12C)C(C)C | > 40 µM |
| C=C(CC[C@@H](C(=O)O)[C@H]1[C@H](O)C[C@@]2(C)[C@]34C=C[C@@]5(OO3)C(C)(C)[C@@H](OC(=O)CO)CC[C@]5(C)C4=CC[C@]12C)C(C)C | > 40 µM |

test system: K562; test: Antiproliferative activity against human K562 cells after 72 hrs by MTT assay; type: functional, cell-based; conditions: K562, 72 h; in short: as §1

| IC50 | Compound |
| --- | --- |
| > 40 µM | C=C(CC[C@@H](C(=O)O)[C@H]1[C@H](O)C[C@@]2(C)C3=CCC4[C@](C)(CC[C@H](O)[C@]4(C)CO)C3=CC[C@]12C)C(C)C (stereo partly specified) |
| > 40 µM | C=C(C)C(=O)CC[C@@H](C(=O)O)[C@H]1[C@H](O)C[C@@]2(C)C3=C(CC[C@]12C)[C@@]1(C)CC[C@H](O)C(C)(C)[C@@H]1CC3 |
| > 40 µM | CC(C)=CCC[C@@H](C(=O)O)[C@H]1[C@H](O)C[C@@]2(C)C3=C(CC[C@]12C)[C@@]1(C)CC[C@H](O)C(C)(C)[C@@H]1CC3 |
| > 40 µM | C=C(CC[C@@H](C(=O)O)[C@H]1[C@H](O)C[C@@]2(C)C3=C(CC[C@]12C)[C@@]1(C)CC[C@@H](O)C(C)(C)[C@@H]1CC3=O)C(C)C |
| > 40 µM | CC(C)C(=O)CC[C@@H](C(=O)O)[C@H]1[C@H](O)C[C@@]2(C)C3=CC[C@H]4C(C)(C)[C@@H](O)CC[C@]4(C)C3=CC[C@]12C |
| > 40 µM | C=C(CC[C@@H](C(=O)O)[C@H]1[C@H](O)C[C@@]2(C)C3=CC=C4C(C)(C)C(=O)CC[C@]4(C)C3=CC[C@]12C)C(C)C |
| > 40 µM | CC(C)C(=O)CC[C@@H](C(=O)O)[C@H]1[C@H](O)C[C@@]2(C)C3=CC[C@H]4C(C)(C)[C@H](O)CC[C@]4(C)C3=CC[C@]12C |

| Compound | IC50 |
| --- | --- |
| C=C(CC[C@@H](C(=O)O)[C@H]1[C@H](O)C[C@@]2(C)[C@]34C=C[C@@]5(OO3)C(C)(C)[C@@H](O)CC[C@]5(C)C4=CC[C@]12C)C(C)C | > 40 µM |
| C=C(CC[C@@H](C(=O)O)[C@H]1[C@H](O)C[C@@]2(C)[C@]34C=C[C@@]5(OO3)C(C)(C)[C@@H](OC(=O)CO)CC[C@]5(C)C4=CC[C@]12C)C(C)C | > 40 µM |

test system: HL-60; test: Antiproliferative activity against human HL60 cells after 72 hrs by MTT assay; type: functional, cell-based; conditions: HL-60, 72 h; in short: as §1

| IC50 | Compound |
| --- | --- |
| > 40 µM | C=C(CC[C@@H](C(=O)O)[C@H]1[C@H](O)C[C@@]2(C)C3=CCC4[C@](C)(CC[C@H](O)[C@]4(C)CO)C3=CC[C@]12C)C(C)C (stereo partly specified) |
| > 40 µM | C=C(C)C(=O)CC[C@@H](C(=O)O)[C@H]1[C@H](O)C[C@@]2(C)C3=C(CC[C@]12C)[C@@]1(C)CC[C@H](O)C(C)(C)[C@@H]1CC3 |
| > 40 µM | CC(C)=CCC[C@@H](C(=O)O)[C@H]1[C@H](O)C[C@@]2(C)C3=C(CC[C@]12C)[C@@]1(C)CC[C@H](O)C(C)(C)[C@@H]1CC3 |
| > 40 µM | C=C(CC[C@@H](C(=O)O)[C@H]1[C@H](O)C[C@@]2(C)C3=C(CC[C@]12C)[C@@]1(C)CC[C@@H](O)C(C)(C)[C@@H]1CC3=O)C(C)C |
| > 40 µM | CC(C)C(=O)CC[C@@H](C(=O)O)[C@H]1[C@H](O)C[C@@]2(C)C3=CC[C@H]4C(C)(C)[C@@H](O)CC[C@]4(C)C3=CC[C@]12C |
| > 40 µM | C=C(CC[C@@H](C(=O)O)[C@H]1[C@H](O)C[C@@]2(C)C3=CC=C4C(C)(C)C(=O)CC[C@]4(C)C3=CC[C@]12C)C(C)C |
| > 40 µM | CC(C)C(=O)CC[C@@H](C(=O)O)[C@H]1[C@H](O)C[C@@]2(C)C3=CC[C@H]4C(C)(C)[C@H](O)CC[C@]4(C)C3=CC[C@]12C |

| Compound | IC50 |
| --- | --- |
| C=C(CC[C@@H](C(=O)O)[C@H]1[C@H](O)C[C@@]2(C)[C@]34C=C[C@@]5(OO3)C(C)(C)[C@@H](O)CC[C@]5(C)C4=CC[C@]12C)C(C)C | > 40 µM |
| C=C(CC[C@@H](C(=O)O)[C@H]1[C@H](O)C[C@@]2(C)[C@]34C=C[C@@]5(OO3)C(C)(C)[C@@H](OC(=O)CO)CC[C@]5(C)C4=CC[C@]12C)C(C)C | > 40 µM |
